Converted amounts (≈) assume the structure as drawn. The source made the active and inactive calls. No cut-off for these calls is given here. Starred links: 1 amine or outer side, 2 acyl side, 3 side chain; linkers in the order of their positions; H or OH if unused. Non-standard residues stand in square brackets, D forms with d. Residues, ends and D or L forms follow the SMILES beside them. *: point of attachment. azaβ3(1Nal) = O=C(CN(Cc1cccc2ccccc12)N[*:1])[*:2]; X2 = O=C(CN(Cc1ccc2ccccc2c1)N[*:1])[*:2]; X1 = NC(=O)CN(Cc1cccc2ccccc12)N*; X3 = NC(=O)CN(Cc1ccc2ccccc2c1)N*; X4 = NCCCCN(CC(=O)[*:2])N[*:1]
Tests used:
Vibrio splendidus = test: Antibacterial activity against Vibrio splendidus after 20 hrs by liquid growth inhibition assay; type: functional
Procedure, shortened: (§1)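 Vibrios cultured in saline poor broth (1% peptone, 1.5% NaCl, pH 7.2), diluted from mid-log phase to starting D600 = 0.001, then exposed to water-dissolved peptides at final 20–640 μg.mL-1. Incubated 20 h at 18°C; OD read at 595 nm. MIC is the lowest concentration giving 100% inhibition.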

Vibrio harveyi = test: Antibacterial activity against Vibrio harveyi after 20 hrs by liquid growth inhibition assay; type: functional; procedure, shortened: as §1
Escherichia coli = test: Antibacterial activity against Escherichia coli after 20 hrs by liquid growth inhibition assay; type: functional
Procedure, shortened: (§2)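 Liquid growth inhibition with peptides dissolved in distilled water, final 20–640 μg.mL-1, added to mid-log bacteria at starting D600 = 0.001. Standard strains in poor broth (1% peptone, 0.5% NaCl, pH 7.5); pathogenic strains in poor broth plus 0.3% beef extract. Incubated 20 h at 30°C; growth read as OD at 595 nm; MIC taken as lowest concentration giving 100% inhibition.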

Klebsiella pneumoniae = test: Antibacterial activity against Klebsiella pneumoniae after 20 hrs by liquid growth inhibition assay; type: functional; procedure, shortened: as §2
Enterococcus faecalis = test: Antibacterial activity against Enterococcus faecalis after 20 hrs by liquid growth inhibition assay; type: functional
Procedure, shortened: (§3)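 Bacteria grown in brain heart infusion and challenged at mid-log phase (starting D600 = 0.001) with water-dissolved peptides at final 20–640 μg.mL-1. After 20 h at 30°C, OD at 595 nm was read. MIC is the lowest concentration giving complete (100%) growth inhibition.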

Salmonella typhimurium = test: Antibacterial activity against Salmonella typhimurium after 20 hrs by liquid growth inhibition assay; type: functional, Salmonella enterica subsp. enterica serovar Typhimurium; procedure, shortened: as §2
Vibrio alginolyticus = test: Antibacterial activity against Vibrio alginolyticus after 20 hrs by liquid growth inhibition assay; type: functional; procedure, shortened: as §1
Listeria monocytogenes = test: Antibacterial activity against Listeria monocytogenes after 20 hrs by liquid growth inhibition assay; type: functional; procedure, shortened: as §3
Pseudomonas aeruginosa = test: Antibacterial activity against Pseudomonas aeruginosa after 20 hrs by liquid growth inhibition assay; type: functional; procedure, shortened: as §2
Priestia megaterium = test: Antibacterial activity against Bacillus megaterium after 20 hrs by liquid growth inhibition assay; type: functional; procedure, shortened: as §2
Staphylococcus aureus = test: Antibacterial activity against Staphylococcus aureus after 20 hrs by liquid growth inhibition assay; type: functional; procedure, shortened: as §2
[1] = (§4) Cytotoxicity against CHOK1 cells assessed as cell viability at 640 ug/ml after 36 hrs by MTT assay; type: cell-based, Cricetulus griseus, CHO-K1; conditions: chinese hamster, CHO-K1 cells; read-out: Activity
Procedure, shortened: (§5)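 CHO-K1 cells (1.34×10^4/well) in Ham F12 with L-glutamine and 10% foetal calf serum were preincubated 6 h at 37 °C, 5% CO2. Peptides in PBS were added at final 20–640 μg.mL−1 for 36 h. Viability was read by MTT reduction at 570 nm, with PBS as 100% and 1% Triton X-100 as 0% viability; triplicates.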

Vibrio aestuarianus = test: Antibacterial activity against Vibrio aestuarianus after 20 hrs by liquid growth inhibition assay; type: functional; procedure, shortened: as §1
[2] = Toxicity in rabbit erythrocytes assessed as hemolysis up to 320 ug/ml; type: cell-based, Oryctolagus cuniculus, Erythrocyte; conditions: read-out: Activity
Procedure, shortened: (§6)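 Freshly isolated rabbit erythrocytes were incubated 1 h at 37°C with peptide in PBS at 20 to 320 μg.mL−1. Supernatant OD was read at 415 nm, with PBS as zero and 1% Triton X-100 as 100% hemolysis; triplicate for each concentration and control.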

[3] = Ratio of HD50 for rabbit erythrocytes to MIC for Staphylococcus aureus; type: functional
[4] = Ratio of toxicity in CHOK1 cells to MIC for Salmonella typhimurium; type: functional, CHO-K1
[5] = Ratio of toxicity in CHOK1 cells to MIC for Listeria monocytogenes; type: functional, CHO-K1
CHO-K1 [6] = test: Cytotoxicity against CHOK1 cells assessed as cell viability up to 40 ug/ml after 36 hrs by MTT assay; type: cell-based, Cricetulus griseus; conditions: chinese hamster, cho-k1, 36 h; procedure, shortened: as §5
[7] = Cytotoxicity against CHOK1 cells assessed as cell viability at 160 ug/ml after 36 hrs by MTT assay; type: cell-based, Cricetulus griseus; conditions: chinese hamster, CHO-K1 cells; read-out: Activity; procedure, shortened: as §5
[8] = Toxicity in rabbit erythrocytes assessed as hemolysis; type: cell-based, Oryctolagus cuniculus, Erythrocyte; conditions: read-out: HD50 (the source's name); procedure, shortened: as §6
[9] = Ratio of toxicity in CHOK1 cells to MIC for Staphylococcus aureus; type: functional, CHO-K1
CHO-K1 [10] = test: as §4; type: cell-based, Cricetulus griseus; conditions: chinese hamster, cho-k1, 36 h; procedure, shortened: as §5
[11] = Salmonella enterica subsp. enterica serovar Typhimurium

Compound	MIC (Vibrio splendidus) [mg/L]	MIC (Vibrio harveyi)	MIC (Escherichia coli)	MIC (Klebsiella pneumoniae)	MIC (Enterococcus faecalis)	MIC (Salmonella typhimurium; Salmonella enterica) [mg/L]	MIC (Vibrio alginolyticus)	MIC (Listeria monocytogenes)	MIC (Pseudomonas aeruginosa)	MIC (Priestia megaterium)	MIC (Staphylococcus aureus)	MIC (Vibrio aestuarianus)	further results
CC(C)C[C@H](NC(=O)CN(Cc1ccc2ccccc2c1)NC(=O)[C@H](C)NC(=O)[C@H](CCCCN)NC(=O)CNC(=O)[C@H](CO)NC(=O)[C@H](CC(C)C)NC(=O)[C@H](C)N)C(=O)N[C@@H](CCCNC(=N)N)C(=O)NN(CC(N)=O)Cc1ccc2ccccc2c1 (H-ALSGKA[X2]LR-X3)	640 (≈ 517 µM)	640 mg/L (≈ 517 µM)	160 mg/L (≈ 129 µM)	> 640 mg/L	> 640 mg/L	160 (≈ 129 µM)	> 640 mg/L	160 mg/L (≈ 129 µM)	320 mg/L (≈ 258 µM)	80 mg/L (≈ 64.6 µM)	40 mg/L (≈ 32.3 µM)	80 mg/L (≈ 64.6 µM)	viability at 36 h, 640 ug/ml [1]: 47%
CC(C)C[C@H](NC(=O)CN(Cc1ccc2ccccc2c1)NC(=O)[C@H](C)NC(=O)[C@H](CCCCN)NC(=O)CNC(=O)[C@H](CO)NC(=O)[C@H](CC(C)C)NC(=O)[C@H](C)N)C(=O)N[C@@H](CCCNC(=N)N)C(=O)N[C@@H](Cc1ccccc1)C(N)=O (H-ALSGKA[X2]LRF-NH2)	20 (≈ 17 µM)	40 mg/L (≈ 34.1 µM)	320 mg/L (≈ 273 µM)	inactive	> 640 mg/L	80 (≈ 68.2 µM)	80 mg/L (≈ 68.2 µM)	80 mg/L (≈ 68.2 µM)	160 mg/L (≈ 136 µM)	80 mg/L (≈ 68.2 µM)	80 mg/L (≈ 68.2 µM)	40 mg/L (≈ 34.1 µM)	hemolysis [2]: 5%
CC(C)C[C@H](NC(=O)CN(Cc1cccc2ccccc12)NC(=O)[C@H](C)NC(=O)[C@H](CCCCN)NC(=O)CNC(=O)[C@H](CO)NC(=O)[C@H](CC(C)C)NC(=O)[C@H](C)N)C(=O)N[C@@H](CCCNC(=N)N)C(=O)NN(CC(N)=O)Cc1cccc2ccccc12 (H-ALSGKA[azaβ3(1Nal)]LR-X1)	320 (≈ 258 µM)	640 mg/L (≈ 517 µM)	40 mg/L (≈ 32.3 µM)	inactive	> 640 mg/L	80 (≈ 64.6 µM)	> 640 mg/L	80 mg/L (≈ 64.6 µM)	160 mg/L (≈ 129 µM)	20 mg/L (≈ 16.1 µM)	20 mg/L (≈ 16.1 µM)	80 mg/L (≈ 64.6 µM)	Ratio [3]: 10; Ratio [4]: 8; Ratio [5]: 8; Activity (CHO-K1 [6]): Non-toxic; viability at 36 h, 160 ug/ml [7]: 78%; HC50 [8]: 200 µg/mL; Ratio [9]: 32; Activity (CHO-K1 [10]): Toxic
CC(C)C[C@H](NC(=O)[C@H](C)N)C(=O)N[C@@H](CO)C(=O)NCC(=O)NN(CCCCN)CC(=O)N[C@@H](C)C(=O)N[C@@H](Cc1ccccc1)C(=O)N[C@@H](CC(C)C)C(=O)N[C@@H](CCCNC(=N)N)C(=O)N[C@@H](Cc1ccccc1)C(N)=O (H-ALSG[X4]AFLRF-NH2)	320 (≈ 285 µM)	inactive	inactive	inactive	inactive	–	inactive	inactive	> 640 mg/L	inactive	inactive	inactive	MIC (Salmonella typhimurium; [11]): inactive
CC1(C)S[C@@H]2[C@H](NC(=O)[C@H](N)c3ccccc3)C(=O)N2[C@H]1C(=O)O [AMPICILLIN]	10 (≈ 28.6 µM)	> 320 mg/L	5 mg/L (≈ 14.3 µM)	5 mg/L (≈ 14.3 µM)	5 mg/L (≈ 14.3 µM)	5 (≈ 14.3 µM)	> 320 mg/L	5 mg/L (≈ 14.3 µM)	320 mg/L (≈ 916 µM)	20 mg/L (≈ 57.2 µM)	5 mg/L (≈ 14.3 µM)	5 mg/L (≈ 14.3 µM)	–
H-ALSGDAFLRF-NH2	320	> 640 mg/L	640 mg/L	inactive	inactive	–	320 mg/L	inactive	inactive	640 mg/L	inactive	640 mg/L	MIC (Salmonella typhimurium; [11]): inactive
H-ALSGKAFLRF-NH2	40	320 mg/L	80 mg/L	> 640 mg/L	inactive	320	320 mg/L	inactive	640 mg/L	80 mg/L	320 mg/L	80 mg/L	hemolysis [2]: < 1.5%; viability at 36 h, 640 ug/ml [1]: 87%

— ChEMBL document CHEMBL2029211, “From a marine neuropeptide to antimicrobial pseudopeptides containing aza-β(3)-amino acids: structure and activity” (J Med Chem, 2012)
